Here are results for one molecule from ChEMBL document CHEMBL2021876, “New pyridobenzoxazepine derivatives derived from 5-(4-methylpiperazin-1-yl)-8-chloro-pyrido[2,3-b][1,5]benzoxazepine (JL13): chemical synthesis and pharmacological evaluation” (J Med Chem, 2012).

Assay [1] deals with Hippocampus. The assay can be described thus: In vivo displacement of [3H]8-OH-DPAT from 5HT1A receptor in Sprague-Dawley rat hippocampus CA3 region at 13.75 mg/kg, ip qd for 28 days by autoradiography relative to control. The class given is functional. To be noted: route intraperitoneal. The method, boiled down:
(§1)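 Male Sprague-Dawley rats (200−225 g, N = 8/group) dosed ip once daily for 28 days, vehicle controls, decapitated; 10 μm frozen coronal sections. Preincubation 1 h RT in 50 mM Tris-HCl pH 7.6, 0.1% ascorbic acid, 4 mM CaCl2, 10 μM pargyline; then 1 h RT with 2.0 nM [3H]8-OH-DPAT. Nonspecific: 1 μM 5-HT. Saturating conditions; binding in fmol/mg tissue, % of control, mean ± SEM.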
In general terms: Loss of bound radioactivity is the signal in a displacement assay; it reports binding, not function.

The subject of assay [2] is Hippocampus. The assay can be described thus: In vivo displacement of [3H]Nemonapride from dopamine D4 receptor in Sprague-Dawley rat hippocampus at 13.75 mg/kg, ip qd for 28 days by autoradiography relative to control. The class given is functional. To be noted: route intraperitoneal.
In assay [3] the test system is Caudate-putamen. In words: In vivo displacement of [3H]Ketanserin from 5HT2A receptor in Sprague-Dawley rat medial part of caudate putamen at 13.75 mg/kg, ip qd for 28 days by autoradiography relative to control. To be noted: route intraperitoneal. The class given is functional. The method, boiled down:
(§2)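 Rats (male Sprague-Dawley, N = 8/group) given daily ip injections for 28 days versus vehicle. Brain sections preincubated 1 h RT in 50 mM Tris-HCl pH 7.7, then 1 h RT with 3.0 nM [3H]ketanserin plus 1 μM prazosin and 100 nM tetrabenazine. Nonspecific: 1 μM methysergide. Washes 2 × 30 min ice-cold. Readout fmol/mg tissue as % of control, mean ± SEM.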

In assay [4] the test system is Caudate-putamen. In words: In vivo displacement of [3H]Ketanserin from 5HT2A receptor in Sprague-Dawley rat lateral part of caudate putamen at 13.75 mg/kg, ip qd for 28 days by autoradiography relative to control. The class given is functional. To be noted: route intraperitoneal. The method, boiled down: as §2
Assay [5] relates to Hippocampus. In words: In vivo displacement of [3H]Nemonapride from dopamine D2 receptor in Sprague-Dawley rat hippocampus at 13.75 mg/kg, ip qd for 28 days by autoradiography relative to control. The class given is functional. The conditions noted are these: route intraperitoneal. In a few lines:
(§3)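 Male Sprague-Dawley rats, N = 8/group, daily ip dosing for 28 days with vehicle controls; cryostat sections (10 μm) preincubated 1 h RT. Incubation 1 h RT in 50 mM Tris-HCl pH 7.4, 120 mM NaCl, 5 mM KCl, 2 mM CaCl2, 1 mM MgCl2 with 1 nM [3H]nemonapride, 0.5 μM DTG, 0.1 μM pindolol. Nonspecific: 10 μM S(−)-sulpiride. Values fmol/mg tissue, % of control.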

Assay [6] addresses Serotonin 1a (5-HT1a) receptor/Adrenergic receptor alpha-1 (Rattus norvegicus) (UniProt P15823+P23944+P43140+P19327). The assay can be described thus: In vivo displacement of [3H]8-OH-DPAT from 5HT1A receptor in Sprague-Dawley rat medial-prefrontal cortex at 13.75 mg/kg, ip qd for 28 days by autoradiography relative to control. On the set-up: dose 13.75 mg/kg. The class given is functional, organism-based. In a few lines:
as §1

Assay [7] concerns the target D(2) dopamine receptor (Rattus norvegicus) (UniProt P61169). The assay can be described thus: In vivo displacement of [3H]Nemonapride from dopamine D2 receptor in Sprague-Dawley rat dorsolateral frontal cortex at 13.75 mg/kg, ip qd for 28 days by autoradiography relative to control. The class given is functional, organism-based. On the set-up: dose 13.75 mg/kg. In a few lines: as §3

Assay [8] deals with Hippocampus. In words: In vivo displacement of [3H]SCH-23390 from dopamine D1 receptor in Sprague-Dawley rat hippocampus at 13.75 mg/kg, ip qd for 28 days by autoradiography relative to control. The class given is functional. To be noted: route intraperitoneal. The method, boiled down: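 Forebrain sections from male Sprague-Dawley rats (N = 8/group) after 28 days of daily ip injections versus vehicle. Incubation 1 h RT in 50 mM Tris-HCl pH 7.4, 120 mM NaCl, 5 mM KCl, 2 mM CaCl2, 1 mM MgCl2 with 1 nM [3H]SCH-23390 and 100 nM ketanserin. Nonspecific: 1 μM cis-flupenthixol. Saturating conditions; fmol/mg tissue, % of control.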

The test system of assay [9] is Hippocampus. In words: In vivo displacement of [3H]Ketanserin from 5HT2A receptor in Sprague-Dawley rat hippocampus CA3 region at 13.75 mg/kg, ip qd for 28 days by autoradiography relative to control. The class given is functional. The conditions noted are these: route intraperitoneal. In a few lines: as §2

Chain of D(2) dopamine receptor (Rattus norvegicus) (P61169 whole entry): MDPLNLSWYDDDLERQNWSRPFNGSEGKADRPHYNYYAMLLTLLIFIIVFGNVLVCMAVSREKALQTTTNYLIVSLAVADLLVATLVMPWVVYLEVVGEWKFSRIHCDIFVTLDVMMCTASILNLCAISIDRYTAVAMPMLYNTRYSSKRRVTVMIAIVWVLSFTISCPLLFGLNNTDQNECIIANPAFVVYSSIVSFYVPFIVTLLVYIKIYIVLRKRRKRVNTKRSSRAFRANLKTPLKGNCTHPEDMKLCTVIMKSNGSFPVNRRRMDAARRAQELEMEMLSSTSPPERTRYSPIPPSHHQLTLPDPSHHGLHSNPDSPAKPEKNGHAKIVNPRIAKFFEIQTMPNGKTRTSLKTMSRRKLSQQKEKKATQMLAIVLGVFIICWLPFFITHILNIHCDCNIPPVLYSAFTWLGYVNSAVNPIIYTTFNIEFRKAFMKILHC

On to `Clc1ccc2c(c1)N=C(N1CCNCC1)c1cccnc1O2`, for which the inhibition in vivo at 13.75 mg/kg in the assay on Hippocampus [1] was 105%; with Hippocampus [2], 117%; in the assay with Caudate-putamen [3], 87%; in the assay with Caudate-putamen [4] it was 107%; in the assay with Hippocampus [5], 134%; with Hippocampus [8], 105%. Also, the inhibition in vivo at 13.75 mg/kg in the assay on Hippocampus [9] stood at 92%. The inhibition is 137% in assay [6] and 103% in [7].

As a reminder, the inhibition in vivo is the relative decrease from the control value, in per cent. The term inhibition denotes the change of the read-out against control, counted positive when it falls.
